Results reported in ChEMBL document CHEMBL2177000, “Pharmacokinetic optimization of class-selective histone deacetylase inhibitors and identification of associated candidate predictive biomarkers of hepatocellular carcinoma tumor response” (J Med Chem, 2012).

Tests used:
[1] = target: Histone deacetylase (Homo sapiens) (UniProt Q13547+O15379+Q9UBN7+Q92769+Q9UQL6+Q8WUI4+Q9BY41+Q96DB2+P56524+Q9UKV0+Q969S8); test: Inhibition of Class 1 histone deacetylase in human HeLa cells assessed as induction in p21 protein expression at 3 uM incubated for 16 hrs by luciferase reporter gene assay relative to HDAC inhibitor entinostat; assay type: cell-based; parameters: scale not given: the % may be the effect or the level left
[2] = Clearance in mouse liver microsomes at 1 uM incubated for 10 mins by LC-MS/MS method; assay type: ADME, Microsome
In short: (§1)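 Liver microsomes (human or mouse, 0.5 mg/mL) in 100 mM potassium phosphate pH 7.4 with 1 μM compound, prewarmed 10 min at 37 °C, started with NADPH (10 mM); stopped at 0, 3, 6, 9, 15, 30 min with ice-cold methanol containing tolbutamide internal standard; LC-MS/MS. Hepatic clearance (mL/min/kg) calculated from intrinsic clearance.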

[3] = Clearance in human liver microsomes at 1 uM incubated for 10 mins by LC-MS/MS method; assay type: ADME, Microsome; in short: as §1

| Activity [1] [%] | CLhep predicted at 1 µM [2] [L/h/kg] | CLhep predicted at 1 µM [3] [L/h/kg] | Compound |
| --- | --- | --- | --- |
| 50 | – | – | CN1C[C@H](C(=O)Nc2ccncc2)[C@@H](c2ccc(/C=C/C(=O)Nc3ccccc3N)cc2)C1 (racemic) |
| 100 | 2.1 | 0.9 | Nc1ccccc1NC(=O)/C=C/c1ccc([C@H]2CN(CC(F)(F)F)C[C@@H]2C(=O)Nc2ccc(Cl)cc2)cc1 (racemic) |
| 60 | 3.6 | 0.72 | CN1C[C@H](C(=O)Nc2ccc(C3CC3)cc2)[C@@H](c2ccc(/C=C/C(=O)Nc3ccccc3N)cc2)C1 (racemic) |
| 350 | 4.44 | 0.84 | Cc1cccc(NC(=O)[C@H]2CN(C)C[C@@H]2c2ccc(/C=C/C(=O)Nc3ccccc3N)cc2)c1 (racemic) |
| 160 | 2.16 | 0.84 | CN1C[C@H](C(=O)Nc2ccc(Cl)c(Cl)c2)[C@@H](c2ccc(/C=C/C(=O)Nc3ccccc3N)cc2)C1 (racemic) |
| 80 | 0.42 | 0.6 | CN1C[C@H](C(=O)NC2CC2)[C@@H](c2ccc(/C=C/C(=O)Nc3ccccc3N)cc2)C1 (racemic) |
| 260 | 3.72 | 0.9 | Cc1ccc(NC(=O)[C@H]2CN(C)C[C@@H]2c2ccc(/C=C/C(=O)Nc3ccccc3N)cc2)cc1 (racemic) |
| 180 | 3.06 | 1.02 | Nc1ccccc1NC(=O)/C=C/c1ccc([C@H]2CN(CCF)C[C@@H]2C(=O)Nc2ccc(Cl)cc2)cc1 (racemic) |
| 40 | 1.5 | 0.54 | CCNC(=O)N1C[C@H](C(=O)Nc2ccc(Cl)cc2)[C@@H](c2ccc(/C=C/C(=O)Nc3ccccc3N)cc2)C1 (racemic) |
| 200 | 2.58 | 0.66 | CN1C[C@H](C(=O)Nc2ccc(Cl)cc2F)[C@@H](c2ccc(/C=C/C(=O)Nc3ccccc3N)cc2)C1 (racemic) |
| 90 | 2.94 | 0.96 | Nc1ccccc1NC(=O)/C=C/c1ccc([C@H]2CN(CC(F)F)C[C@@H]2C(=O)Nc2ccc(Cl)cc2)cc1 (racemic) |
| 170 | 4.02 | 0.6 | CN1C[C@H](C(=O)Nc2ccccc2F)[C@@H](c2ccc(/C=C/C(=O)Nc3ccccc3N)cc2)C1 (racemic) |
| > 300 | 1.5 | 0.66 | CN1C[C@H](C(=O)Nc2ccc(Cl)cc2)[C@@H](c2cnc(/C=C/C(=O)Nc3ccccc3N)cn2)C1 (racemic) |
| 200 | 2.58 | 0.9 | CN1C[C@H](C(=O)Nc2ccc(F)c(Br)c2)[C@@H](c2ccc(/C=C/C(=O)Nc3ccccc3N)cc2)C1 (racemic) |
| 190 | 3.06 | 1.02 | N#CCN1C[C@H](C(=O)Nc2ccc(Cl)cc2)[C@@H](c2ccc(/C=C/C(=O)Nc3ccccc3N)cc2)C1 (racemic) |
| 250 | 4.32 | 0.36 | COCCN1C[C@H](C(=O)Nc2ccc(Cl)cc2)[C@@H](c2ccc(/C=C/C(=O)Nc3ccccc3N)cc2)C1 (racemic) |
| 90 | 4.98 | 1.14 | CCN(CC)C(=O)N1C[C@H](C(=O)Nc2ccc(Cl)cc2)[C@@H](c2ccc(/C=C/C(=O)Nc3ccccc3N)cc2)C1 (racemic) |
| 70 | 0.72 | 0.48 | CC(C)NC(=O)[C@H]1CN(C)C[C@@H]1c1ccc(/C=C/C(=O)Nc2ccccc2N)cc1 (racemic) |
| > 300 | 2.28 | 0.72 | CN1C[C@H](C(=O)Nc2ccc(Cl)cc2)[C@@H](c2ccc(/C=C/C(=O)Nc3ccccc3N)nc2)C1 (racemic) |
| 240 | – | – | CN1C[C@H](C(=O)Nc2ccc(Cl)cc2)[C@@H](c2ccc(/C=C/C(=O)Nc3ccccc3N)cc2)C1 (racemic) |
